Measurements taken from ChEMBL document CHEMBL3763086, “Salicylanilide N-monosubstituted carbamates: Synthesis and in vitro antimicrobial activity” (2016).
Values after ≈ are worked out from the molar mass of the structure shown.

Columns and labels:
Format in all cases: functional
[1] = system: Nakaseomyces glabratus; test: Antifungal activity against Candida glabrata 20/I after 48 hrs by microbroth dilution method
[2] = system: Trichophyton mentagrophytes; test: Antifungal activity against Trichophyton mentagrophytes 445 after 72 hrs by microbroth dilution method; details: Trichophyton mentagrophytes, 445, 72 h
[3] = system: Staphylococcus aureus; test: Antibacterial activity against Staphylococcus aureus CCM 4516/08 after 24 hrs by microbroth dilution method; details: CCM 4516/08, 24 h
Summary of the method: (§1)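 Microbroth dilution modified per M07-A07 in Mueller-Hinton broth, pH 7.4 (±0.2). Inoculum in sterile water adjusted to 0.5 McFarland. MIC taken as growth reduction of at least 90% (IC90) versus control, read visually and at 540 nm after 24 and 48 h incubation in the dark.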

[4] = system: Staphylococcus aureus; test: Antibacterial activity against methicillin-resistant Staphylococcus aureus H 5996/08 after 24 hrs by microbroth dilution method; details: H 5996/08, 24 h
Summary of the method: (§2)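 Microdilution broth method modified after M07-A07 in Mueller-Hinton broth adjusted to pH 7.4 (±0.2). Inoculum prepared in sterile water to 0.5 McFarland (1.5 × 10^8 CFU/mL). MIC taken as growth reduction versus control (IC95 per table header), read visually and spectrophotometrically at 540 nm after 24 and 48 h incubation in the dark.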

[5] = system: Staphylococcus epidermidis; test: Antibacterial activity against Staphylococcus epidermidis H 6966/08 after 48 hrs by microbroth dilution method; details: H 6966/08, 48 h; summary of the method: as §1
[6] = system: Candida albicans; test: Antifungal activity against Candida albicans ATCC 44859 after 24 hrs by microbroth dilution method; details: ATCC 44859, 24 h
[7] = system: Candida tropicalis; test: Antifungal activity against Candida tropicalis 156 after 48 hrs by microbroth dilution method; details: Candida tropicalis, 156, 48 h
[8] = system: Nakaseomyces glabratus; test: Antifungal activity against Candida glabrata 20/I after 24 hrs by microbroth dilution method
[9] = system: Klebsiella pneumoniae; test: Antibacterial activity against Klebsiella pneumoniae D 11750/08 after 48 hrs by microbroth dilution method; details: D 11750/08, 48 h; summary of the method: as §1
[10] = system: Klebsiella pneumoniae; test: Antibacterial activity against ESBL-positive Klebsiella pneumoniae J 14368/08 after 24 hrs by microbroth dilution method; details: J 14368/08, 24 h; summary of the method: as §1
[11] = system: Staphylococcus aureus; test: Antibacterial activity against Staphylococcus aureus CCM 4516/08 after 48 hrs by microbroth dilution method; details: CCM 4516/08, 48 h; summary of the method: as §2
[12] = system: Klebsiella pneumoniae; test: Antibacterial activity against Klebsiella pneumoniae D 11750/08 after 24 hrs by microbroth dilution method; details: D 11750/08, 24 h; summary of the method: as §1
[13] = system: Staphylococcus epidermidis; test: Antibacterial activity against Staphylococcus epidermidis H 6966/08 after 24 hrs by microbroth dilution method; details: H 6966/08, 24 h; summary of the method: as §1
[14] = system: Enterococcus sp.; test: Antibacterial activity against Enterococcus sp. J 14365/08 after 24 hrs by microbroth dilution method; details: J 14365/08, 24 h; summary of the method: as §1
[15] = system: Candida tropicalis; test: Antifungal activity against Candida tropicalis 156 after 24 hrs by microbroth dilution method; details: Candida tropicalis, 156, 24 h
[16] = system: Trichosporon asahii; test: Antifungal activity against Trichosporon asahii 1188 after 24 hrs by microbroth dilution method; details: Trichosporon asahii, 1188, 24 h
[17] = system: Escherichia coli; test: Antibacterial activity against Escherichia coli CCM 4517 after 24 hrs by microbroth dilution method; details: CCM 4517, 24 h; summary of the method: as §1
[18] = system: Lichtheimia corymbifera; test: Antifungal activity against Absidia corymbifera 272 after 24 hrs by microbroth dilution method; details: Lichtheimia corymbifera, 272, 24 h
[19] = system: Lichtheimia corymbifera; test: Antifungal activity against Absidia corymbifera 272 after 48 hrs by microbroth dilution method; details: Lichtheimia corymbifera, 272, 48 h
[20] = system: Trichosporon asahii; test: Antifungal activity against Trichosporon asahii 1188 after 48 hrs by microbroth dilution method; details: Trichosporon asahii, 1188, 48 h
[21] = system: Escherichia coli; test: Antibacterial activity against Escherichia coli CCM 4517 after 48 hrs by microbroth dilution method; details: CCM 4517, 48 h; summary of the method: as §1
[22] = system: Candida albicans; test: Antifungal activity against Candida albicans ATCC 44859 after 48 hrs by microbroth dilution method; details: ATCC 44859, 48 h
[23] = system: Pichia kudriavzevii; test: Antifungal activity against Candida krusei E28 after 24 hrs by microbroth dilution method; details: E28, 24 h
[24] = system: Pichia kudriavzevii; test: Antifungal activity against Candida krusei E28 after 48 hrs by microbroth dilution method; details: E28, 48 h
[25] = system: Enterococcus sp.; test: Antibacterial activity against Enterococcus sp. J 14365/08 after 48 hrs by microbroth dilution method; details: J 14365/08, 48 h; summary of the method: as §1
[26] = system: Staphylococcus aureus; test: Antibacterial activity against methicillin-resistant Staphylococcus aureus H 5996/08 after 48 hrs by microbroth dilution method; details: H 5996/08, 48 h; summary of the method: as §2
[27] = system: Trichophyton mentagrophytes; test: Antifungal activity against Trichophyton mentagrophytes 445 after 120 hrs by microbroth dilution method; details: Trichophyton mentagrophytes, 445, 120 h
[28] = system: Klebsiella pneumoniae; test: Antibacterial activity against ESBL-positive Klebsiella pneumoniae J 14368/08 after 48 hrs by microbroth dilution method; details: J 14368/08, 48 h; summary of the method: as §1

| Structure (SMILES) | MIC [1] [µM] | MIC [2] [µM] | MIC [3] [µM] | MIC [4] [µM] | MIC [5] [µM] | MIC [6] [µM] | MIC [7] [µM] | MIC [8] [µM] | MIC [9] [µM] | MIC [10] [µM] | MIC [11] [µM] | MIC [12] [µM] | MIC [13] [µM] | MIC [14] [µM] | MIC [15] [µM] | MIC [16] [µM] | MIC [17] [µM] | MIC [18] [µM] | MIC [19] [µM] | MIC [20] [µM] | other results |
| --- | --- | --- | --- | --- | --- | --- | --- | --- | --- | --- | --- | --- | --- | --- | --- | --- | --- | --- | --- | --- | --- |
| O=C(NC1CCCCC1)Oc1ccccc1C(=O)Nc1ccccc1 | > 500 | > 500 | 250 (≈ 84.6 µg/mL) | 500 (≈ 169 µg/mL) | 500 (≈ 169 µg/mL) | > 500 | > 500 | > 500 | > 500 | > 500 | 250 (≈ 84.6 µg/mL) | > 500 | 500 (≈ 169 µg/mL) | 500 (≈ 169 µg/mL) | > 500 | > 500 | > 500 | > 500 | > 500 | > 500 | MIC [21]: > 500 µM; MIC [22]: > 500 µM; MIC [23]: > 500 µM; MIC [24]: > 500 µM; MIC [25]: 500 µM (≈ 169 µg/mL); MIC [26]: 500 µM (≈ 169 µg/mL); MIC [27]: > 500 µM; MIC [28]: > 500 µM |
| O=C(NCc1ccccc1)Oc1ccc(Cl)cc1C(=O)Nc1ccc(F)cc1 | > 250 | 250 (≈ 99.7 µg/mL) | 15.6 (≈ 6.23 µg/mL) | 15.6 (≈ 6.23 µg/mL) | 15.6 (≈ 6.23 µg/mL) | 250 (≈ 99.7 µg/mL) | > 250 | 125 (≈ 49.9 µg/mL) | > 500 | > 500 | 15.6 (≈ 6.23 µg/mL) | > 500 | 15.6 (≈ 6.23 µg/mL) | > 500 | > 250 | 125 (≈ 49.9 µg/mL) | > 500 | 250 (≈ 99.7 µg/mL) | > 250 | > 250 | MIC [21]: > 500 µM; MIC [22]: > 250 µM; MIC [23]: 250 µM (≈ 99.7 µg/mL); MIC [24]: > 250 µM; MIC [25]: > 500 µM; MIC [26]: 31.2 µM (≈ 12.5 µg/mL); MIC [27]: 250 µM (≈ 99.7 µg/mL); MIC [28]: > 500 µM |
| O=C(NCCc1ccccc1)Oc1ccc(Cl)cc1C(=O)Nc1ccc(Br)cc1 | 125 (≈ 59.2 µg/mL) | 3.9 (≈ 1.85 µg/mL) | ≤ 0.49 | 0.98 (≈ 0.464 µg/mL) | 0.98 (≈ 0.464 µg/mL) | > 125 | > 125 | 125 (≈ 59.2 µg/mL) | > 500 | > 500 | 1.95 (≈ 0.924 µg/mL) | > 500 | ≤ 0.49 | > 500 | > 125 | 62.5 (≈ 29.6 µg/mL) | > 500 | 125 (≈ 59.2 µg/mL) | 125 (≈ 59.2 µg/mL) | 62.5 (≈ 29.6 µg/mL) | MIC [21]: > 500 µM; MIC [22]: > 125 µM; MIC [23]: > 125 µM; MIC [24]: > 125 µM; MIC [25]: > 500 µM; MIC [26]: 1.95 µM (≈ 0.924 µg/mL); MIC [27]: 3.9 µM (≈ 1.85 µg/mL); MIC [28]: > 500 µM |
| O=C(NC12CC3CC(CC(C3)C1)C2)Oc1ccc(Cl)cc1C(=O)Nc1ccc(Br)cc1 | > 125 | 7.81 (≈ 3.93 µg/mL) | 0.98 (≈ 0.494 µg/mL) | 1.95 (≈ 0.982 µg/mL) | 1.95 (≈ 0.982 µg/mL) | > 125 | > 125 | > 125 | > 250 | 31.2 (≈ 15.7 µg/mL) | 1.95 (≈ 0.982 µg/mL) | > 250 | 0.98 (≈ 0.494 µg/mL) | > 500 | > 125 | > 125 | > 250 | > 125 | > 125 | > 125 | MIC [21]: > 250 µM; MIC [22]: > 125 µM; MIC [23]: > 125 µM; MIC [24]: > 125 µM; MIC [25]: > 500 µM; MIC [26]: 3.9 µM (≈ 1.96 µg/mL); MIC [27]: 7.81 µM (≈ 3.93 µg/mL); MIC [28]: 125 µM (≈ 63 µg/mL) |
| O=C(Nc1ccccc1)Oc1ccc(Cl)cc1C(=O)Nc1ccc(Br)cc1 | 125 (≈ 55.7 µg/mL) | 3.9 (≈ 1.74 µg/mL) | ≤ 0.49 | ≤ 0.49 | 0.98 (≈ 0.437 µg/mL) | > 500 | > 500 | 125 (≈ 55.7 µg/mL) | > 500 | > 500 | 0.98 (≈ 0.437 µg/mL) | > 500 | ≤ 0.49 | 500 (≈ 223 µg/mL) | > 500 | 125 (≈ 55.7 µg/mL) | > 500 | > 500 | > 500 | 125 (≈ 55.7 µg/mL) | MIC [21]: > 500 µM; MIC [22]: > 500 µM; MIC [23]: 250 µM (≈ 111 µg/mL); MIC [24]: 250 µM (≈ 111 µg/mL); MIC [25]: 500 µM (≈ 223 µg/mL); MIC [26]: 0.98 µM (≈ 0.437 µg/mL); MIC [27]: 3.9 µM (≈ 1.74 µg/mL); MIC [28]: > 500 µM |
